What was measured:
Assay type in all cases: functional
Saccharomyces cerevisiae [1] = experiment: Antifungal activity against Saccharomyces cerevisiae 156250 at 1 mg/ml after 48 hrs by agar-well diffusion technique; settings: Saccharomyces cerevisiae, 156250, 48 h; read-out: DIZ
Method in brief: (§1)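 Yeast (0.1 ml) was spread on potato dextrose agar, and 4 mm wells were cut with a sterile cork borer. Wells were loaded with test chemical at a final 1 mg ml^-1, then incubated at 25 °C for 48 h. Inhibition zones around the wells were measured, averaged over 3 replicas.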

Escherichia coli [2] = experiment: Antibacterial activity against Escherichia coli 124300 at 1 mg/ml after 24 hrs by agar-well diffusion technique; settings: Escherichia coli, 124300, 24 h; read-out: DIZ
Method in brief: (§2)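 Each bacterial strain (0.1 ml) was spread on nutrient agar, and 4 mm wells were cut with a sterile cork borer. Wells were loaded with test chemical at a final 1 mg ml^-1, then incubated at 37 °C for 24 h. Inhibition zone diameters around the wells were measured, averaged over 3 replicas.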

Pseudomonas aeruginosa [3] = experiment: Antibacterial activity against Pseudomonas aeruginosa 155250A at 1 mg/ml after 24 hrs by agar-well diffusion technique; settings: read-out: DIZ; method in brief: as §2
Bacillus subtilis [4] = experiment: Antibacterial activity against Bacillus subtilis 154921 at 1 mg/ml after 24 hrs by agar-well diffusion technique; settings: Bacillus subtilis, 154921, 24 h; read-out: DIZ; method in brief: as §2
Candida albicans [5] = experiment: Antifungal activity against Candida albicans 155965 at 1 mg/ml after 48 hrs by agar-well diffusion technique; settings: Candida albicans, 155965, 48 h; read-out: DIZ; method in brief: as §1
Serratia marcescens [6] = experiment: Antibacterial activity against Serratia marcescens 155449 at 1 mg/ml after 24 hrs by agar-well diffusion technique; settings: Serratia marcescens, 155449, 24 h; read-out: DIZ; method in brief: as §2
Staphylococcus aureus [7] = experiment: Antibacterial activity against Staphylococcus aureus 155554A at 1 mg/ml after 24 hrs by agar-well diffusion technique; settings: read-out: DIZ; method in brief: as §2
Candida albicans [8] = experiment: Antifungal activity against Candida albicans 155965 at 100 mg/ml after 48 hrs by agar-well diffusion technique; settings: Candida albicans, 155965, 48 h; read-out: DIZ
Method in brief: (§3)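 0.1 ml of the yeast spread on potato dextrose agar. 4 mm wells were cut with a sterile cork borer and filled with test solution. Plates were incubated at 25 °C for 48 h. Inhibition zones around the wells were measured, and the mean of 3 replicas was recorded. Cycloheximide served as the antifungal reference.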

Saccharomyces cerevisiae [9] = experiment: Antifungal activity against Saccharomyces cerevisiae 156250 at 100 mg/ml after 48 hrs by agar-well diffusion technique; settings: Saccharomyces cerevisiae, 156250, 48 h; read-out: DIZ; method in brief: as §3
Escherichia coli [10] = experiment: Antibacterial activity against Escherichia coli 124300 at 100 mg/ml after 24 hrs by agar-well diffusion technique; settings: Escherichia coli, 124300, 24 h; read-out: DIZ
Method in brief: (§4)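 The penicillin reference was applied at 100 mg ml^-1 in 4 mm wells on nutrient agar plates spread with 0.1 ml of each bacterial strain. Plates were incubated at 37 °C for 24 h, and inhibition zones were measured as the average of 3 replicas.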

Serratia marcescens [11] = experiment: Antibacterial activity against Serratia marcescens 155449 at 100 mg/ml after 24 hrs by agar-well diffusion technique; settings: Serratia marcescens, 155449, 24 h; read-out: DIZ; method in brief: as §4
Staphylococcus aureus [12] = experiment: Antibacterial activity against Staphylococcus aureus 155554A at 100 mg/ml after 24 hrs by agar-well diffusion technique; settings: read-out: DIZ
Method in brief: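 0.1 ml of the bacterial strain spread on nutrient agar. 4 mm wells were cut with a sterile cork borer and filled with test solution. Plates were incubated at 37 °C for 24 h. Inhibition zone diameters were measured around the wells, and the average of 3 replicas was recorded. Penicillin served as the antibacterial reference.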

Bacillus subtilis [13] = experiment: Antibacterial activity against Bacillus subtilis 154921 at 100 mg/ml after 24 hrs by agar-well diffusion technique; settings: Bacillus subtilis, 154921, 24 h; read-out: DIZ; method in brief: as §4
Pseudomonas aeruginosa [14] = experiment: Antibacterial activity against Pseudomonas aeruginosa 155250A at 100 mg/ml after 24 hrs by agar-well diffusion technique; settings: read-out: DIZ; method in brief: as §4

| Structure (SMILES) | zone of inhibition at 1000 µg/mL (Saccharomyces cerevisiae [1]) [mm] | zone of inhibition at 1000 µg/mL (Escherichia coli [2]) [mm] | zone of inhibition at 1000 µg/mL (Pseudomonas aeruginosa [3]) [mm] | zone of inhibition at 1000 µg/mL (Bacillus subtilis [4]) [mm] | zone of inhibition at 1000 µg/mL (Candida albicans [5]) [mm] | zone of inhibition at 1000 µg/mL (Serratia marcescens [6]) [mm] | zone of inhibition at 1000 µg/mL (Staphylococcus aureus [7]) [mm] | zone of inhibition at 100000 µg/mL (Candida albicans [8]) [mm] | zone of inhibition at 100000 µg/mL (Saccharomyces cerevisiae [9]) [mm] | zone of inhibition at 100000 µg/mL (Escherichia coli [10]) [mm] | zone of inhibition at 100000 µg/mL (Serratia marcescens [11]) [mm] | zone of inhibition at 100000 µg/mL (Staphylococcus aureus [12]) [mm] | zone of inhibition at 100000 µg/mL (Bacillus subtilis [13]) [mm] | zone of inhibition at 100000 µg/mL (Pseudomonas aeruginosa [14]) [mm] |
| --- | --- | --- | --- | --- | --- | --- | --- | --- | --- | --- | --- | --- | --- | --- |
| N#Cc1c(-c2ccccc2)csc1NC(=O)c1cc2ccccc2[nH]c1=O | 14 | 8.6 | 10 | 11 | 16 | 6 | 12 | – | – | – | – | – | – | – |
| CCOC(=O)c1sc(NC(=O)/C(C#N)=N/Nc2ccccc2)c(C#N)c1C | 0 | 0 | 6 | 13 | 0 | 2.6 | 14 | – | – | – | – | – | – | – |
| N#CCC(=O)Nc1scc(-c2ccccc2)c1C#N | 2.6 | 4 | 4 | 2 | 4 | 2 | 0 | – | – | – | – | – | – | – |
| N#CCC(=O)Nc1scc(-c2ccc(Cl)cc2)c1C#N | 3 | 4 | 4 | 4.6 | 0 | 1.3 | 0 | – | – | – | – | – | – | – |
| CN(C)/C=C(\C#N)C(=O)Nc1scc(-c2ccc(Cl)cc2)c1C#N | 1.3 | 4 | 4 | 1 | 0 | 7 | 0 | – | – | – | – | – | – | – |
| N#Cc1c(-c2ccccc2)csc1NC(=O)c1cn[nH]c1N | 2.6 | 2.6 | 6.6 | 2 | 4 | 0.7 | 0 | – | – | – | – | – | – | – |
| N#Cc1c(-c2ccc(Cl)cc2)csc1NC(=O)c1cn[nH]c1N | 4 | 0 | 3.3 | 7.3 | 6.6 | 2 | 2 | – | – | – | – | – | – | – |
| N#Cc1c(-c2ccccc2)c(C#N)c2[nH]c(=O)c3c(-c4ccccc4)csc3n2c1=N | 2.6 | 6.3 | 4 | 4 | 2 | 4.6 | 0 | – | – | – | – | – | – | – |
| Cc1ccc(-c2c(C#N)c(=N)n3c([nH]c(=O)c4c(-c5ccccc5)csc43)c2C#N)cc1 | 0.7 | 2.6 | 6 | 2 | 0 | 3.3 | 0 | – | – | – | – | – | – | – |
| N#Cc1c(-c2ccccc2)c(C#N)c2[nH]c(=O)c3c(-c4ccc(Cl)cc4)csc3n2c1=N | 4 | 4 | 6 | 2 | 0 | 4 | 0 | – | – | – | – | – | – | – |
| Cc1ccc(-c2c(C#N)c(=N)n3c([nH]c(=O)c4c(-c5ccc(Cl)cc5)csc43)c2C#N)cc1 | 2 | 3.3 | 6 | 2 | 0 | 4 | 0 | – | – | – | – | – | – | – |
| N#Cc1c(-c2ccc([N+](=O)[O-])cc2)c(C#N)c2[nH]c(=O)c3c(-c4ccc(Cl)cc4)csc3n2c1=N | 1.3 | 5.3 | 6 | 4 | 2.6 | 4 | 0 | – | – | – | – | – | – | – |
| N#Cc1c(-c2ccc(Cl)cc2)c(C#N)c2[nH]c(=O)c3c(-c4ccc(Cl)cc4)csc3n2c1=N | 0.7 | 4 | 7 | 3.3 | 0 | 2.6 | 0 | – | – | – | – | – | – | – |
| CCOC(=O)c1sc2c(c1C)c(=O)[nH]c1c(C#N)c(-c3ccc(Cl)cc3)c(C#N)c(=N)n12 | 0 | 8 | 6 | 2 | 0 | 4.6 | 0 | – | – | – | – | – | – | – |
| CN(C)c1ccc(/C=C(\C#N)C(=O)Nc2scc(-c3ccccc3)c2C#N)cc1 | 0 | 2 | 4 | 0 | 0 | 7.3 | 0 | – | – | – | – | – | – | – |
| CN(C)c1ccc(/C=C(\C#N)C(=O)Nc2scc(-c3ccc(Cl)cc3)c2C#N)cc1 | 0 | 2 | 6 | 3.6 | 0 | 2 | 0 | – | – | – | – | – | – | – |
| N#Cc1c(-c2ccccc2)csc1NC(=O)c1ccc(-c2ccccc2)[nH]c1=O | 1.3 | 3.3 | 5.3 | 1.6 | 0 | 2 | 0 | – | – | – | – | – | – | – |
| N#Cc1c(-c2ccccc2)csc1NC(=O)c1ccc(-c2cccs2)[nH]c1=O | 2 | 2 | 4 | 2 | 0 | 2 | 0 | – | – | – | – | – | – | – |
| Cc1cccc(-c2ccc(C(=O)Nc3scc(-c4ccccc4)c3C#N)c(=O)[nH]2)n1 | 0 | 0 | 4 | 0 | 0 | 0 | 0 | – | – | – | – | – | – | – |
| C[C@@H]1C[C@@H]([C@H](O)CC2CC(=O)NC(=O)C2)C(=O)[C@@H](C)C1 [CYCLOHEXIMIDE] | – | – | – | – | – | – | – | 0 | 40 | – | – | – | – | – |
| CC1(C)S[C@@H]2[C@H](NC(=O)Cc3ccccc3)C(=O)N2[C@H]1C(=O)O [PENICILLIN G] | – | – | – | – | – | – | – | – | – | 8.6 | 7 | 40 | 4.6 | 30 |

Reference: ChEMBL document CHEMBL2021764, “2-Aminothiophenes as building blocks in heterocyclic synthesis: synthesis and antimicrobial evaluation of a new class of pyrido[1,2-a]thieno[3,2-e]pyrimidine, quinoline and pyridin-2-one derivatives” (2012)
